Sampled rows, rich in hits. Any-hit rate of the full collection: about 3.9%.
XBP1 UPR activ = activators of adaptive arm of unfolded protein response (XBP1). CHO-XBP1 luciferase reporter, IRE1-XBP1 UPR activation, luminescence; percent of tunicamycin response, DMSO as zero. activation, % at 20 µM. hit rate 0.33% among 330,000;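 active = versus positive control, 20 µM dose yields 30% or more activation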
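Material: CHO cell line with stable XBP1 luciferase reporter; buffer or medium: F12 medium containing 10% fetal bovine serum; compound: single point, 20 µM final compound, 1% DMSO; incubation: 6 h treatment, 37 °C; measured by: glow luminescence from Steady-Glo reagent; evaluation: activation, % of tunicamycin; control set: tunicamycin high, DMSO low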
CHOP inh = CHOP inhibition in unfolded protein response | inhibition, % at 10 µM | AID 2732 | CHO-K1 CHOP-promoter luciferase, tunicamycin-induced, 15-18 h | hit rate 3.8% among 220,000;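 active = compounds that reduced the stress-induced luciferase reporter signal by more than about 70% of percent inhibition, limit read from the data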
Gli-Sufu block = blocks Gli-Sufu signaling in a luciferase reporter; hit rate 0.74% among 340,000; Sufu-KO-LIGHT fibroblasts, Gli luciferase reporter luminescence; AID 588413; inhibition, % at 5 µM;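 active = inhibition above about 55%, limit read from the data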
CHOP UPR activ = activators of apoptotic arm of unfolded protein response (CHOP); activation, % at 10 µM; hit rate 0.34% among 330,000; CHO-CHOP luciferase reporter, UPR activation, luminescence; percent of tunicamycin response over DMSO baseline; AID 449763;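 active = at 10 µM dose, activation of 40% or more, normalized to positive control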
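Dosing – one dose, 10 µM in 0.5% DMSO · System – CHO-CHOP cells, stable luciferase reporter of PERK-eIF2a-CHOP signalling · Input – 500 cells/well · Control set – tunicamycin 10 µg/mL final as positive, DMSO-only wells as negative · Timing – 6 h compound treatment, 37 °C · Measure – % activation vs tunicamycin · Technique – luminescence read with Steady-Glo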
Jurkat NFkB inh = lowers PMA/ionomycin-induced NF-kB signal in Jurkat cells; inhibition, % at 4 µM; AID 435003; hit rate 0.53% among 330,000; PMA/ionomycin-induced NF-kB luciferase reporter, luminescence; in the data active = inhibition above about 50%
697 NFkB inh = inhibitors of the PMA/ionomycin-induced NF-kB reporter in 697 B cells; hit rate 0.33% among 330,000; 697 B-cell NF-kB luciferase reporter, 16 h; AID 435022; inhibition, % at 4 µM; in the data active = inhibition above about 35%
Each line names hits and unclear results; the compound was inactive in the other large screens.

O=C1Nc2ccccc2OC1CC(=O)N1CCN(c2cccc(C(F)(F)F)c2)CC1 (centres undefined)	CHOP inh 86
Fc1ccc(-c2cc(C(F)(F)F)nc(NCc3cccs3)n2)cc1	CHOP inh 71.5
O=C(CSCc1ccccc1)N1CCN(c2cccc(C(F)(F)F)c2)CC1	CHOP inh 85
Cc1ccc(NCc2ccccc2OCc2ccccc2F)cc1	CHOP inh 85
COc1cccc(C2=NOC(C(=O)NCc3ccc(F)cc3)C2)c1 (centres undefined)	none
Cc1cc(/C=N/Nc2nc(N)ncc2[N+](=O)[O-])c(C)n1-c1ccccc1F	CHOP inh 80 (no result: Gli-Sufu block)
CSc1ccc(/C=N/Nc2cccc(C(=O)O)c2)cc1	CHOP inh 85 (no result: XBP1 UPR activ, CHOP UPR activ, Jurkat NFkB inh, 697 NFkB inh)
Fc1ccc(/C=C\c2nccc3c2[nH]c2ccccc23)cc1	CHOP inh 90
OC(CNCCc1ccc(Cl)cc1)COc1ccc2ccccc2c1 (centres undefined)	CHOP inh 100 (no result: XBP1 UPR activ, CHOP UPR activ, Jurkat NFkB inh, 697 NFkB inh)
CN(Cc1ccccc1F)C(=O)c1ccc(NC(=O)CC2SC(N3CCCCC3)=NC2=O)cc1 (centres undefined)	none (no result: XBP1 UPR activ, CHOP inh, CHOP UPR activ, Jurkat NFkB inh, 697 NFkB inh)
Cc1ccc(N2C(=O)C(Cl)=C(N3CCCCCC3)C2=O)c(C)c1	none (no result: CHOP inh)
O=C(C1=C[C@H](c2ccccc2)C[C@H](OCCCCO)O1)N1CCN(Cc2ccccc2)CC1	none
CC(=O)Nc1ccc(NC(=O)CSc2ccc(-c3ccco3)nn2)cc1	none
CC(C)CC1(C2CCCC2)NC(=O)NC1=O (centres undefined)	none (no result: XBP1 UPR activ, CHOP inh, CHOP UPR activ, Jurkat NFkB inh, 697 NFkB inh)
COc1ccc(C(=O)OCC(=O)Nc2sccc2C(N)=O)cc1OC	none
CCOC(=O)c1ccccc1NC1c2ccccc2C(=O)N1c1ccc(C)cn1 (centres undefined)	CHOP inh 85
Cc1ccc2nc(NC(=O)CCNS(=O)(=O)c3cccs3)sc2c1	CHOP inh 73
O=C(Cc1ccccc1)Nc1ccccc1N1CCOCC1	none
Cc1ccc(NC2=NCC(Cc3ccc(Br)cc3)S2)cc1 (centres undefined)	CHOP inh 74.2
Cc1c(C(=O)OC(C)C)sc(N)c1C(=O)OC(C)C	CHOP inh 82
CCOc1ccc(-n2c(=O)c3c4c(sc3n(CC(=O)NCc3ccco3)c2=O)CCC4)cc1	CHOP inh 70
COc1cc(Cl)c(C)cc1NC(=O)c1ccc(NS(=O)(=O)c2ccc(F)c(F)c2)cc1	CHOP inh 79
Cc1cc([N+](=O)[O-])ccc1-c1ccc(C2Nc3ccccc3C(=O)N2O)o1 (centres undefined)	CHOP inh 75.7
O=C(NCc1ccco1)c1cc2n(n1)C(C(F)(F)F)CC(c1ccc(Br)cc1)N2 (centres undefined)	CHOP inh 76.6
CC1N(C(=O)N2CCOCC2)CCN1S(=O)(=O)c1ccc(Cl)cc1 (centres undefined)	none (no result: CHOP inh)
COc1cc(C(=O)O/N=C(\N)c2ccc([N+](=O)[O-])cc2)cc(OC)c1OC	none
O=[N+]([O-])c1ccc(-c2ccc(/C=N/Nc3nc(N4CCCC4)nc(N4CCCC4)n3)o2)cc1	none
CCOC(=O)C1=C(C)Nc2nc3ccccc3n2C1c1ccccc1 (centres undefined)	CHOP inh 77.7
Cc1ccc(NCc2nnc(SCC(=O)Nc3ncc(C)s3)n2Cc2ccco2)c(C)c1	CHOP inh 94
Cc1ccccc1/C=C\c1nc2ccccc2c(=O)[nH]1	CHOP inh 84
CC(CCc1ccccc1)NC(=O)c1ccc(C(=O)NC(C)CCc2ccccc2)cc1 (centres undefined)	CHOP inh 82
CCC(=O)Nc1ccc(N2CCCCC2)c(C(=O)Nc2ccccc2C)c1	CHOP inh 72
CC(C)c1ccc(NC(=O)Cn2nnc(C(=O)NCc3ccco3)c2N)cc1	none (no result: CHOP inh)
CC(C)(C)NC(=O)NC(=O)COC(=O)C1=COCCO1	CHOP inh 81
O=C(CCCCCn1c(=S)[nH]c2cc3c(cc2c1=O)OCO3)N1CCN(Cc2ccccc2)CC1	none
CCCNC(=O)C1CC(=O)N(c2ccc(OCc3ccc(Cl)cc3)cc2)C1 (centres undefined)	none (no result: CHOP inh)
COCCOC(=O)c1sc2nc[nH]c(=O)c2c1C	none
COc1ccc(-c2noc(CCCC(=O)N3CCOCC3)n2)cc1	none
CCn1cc(CN(C)S(=O)(=O)c2cccc([N+](=O)[O-])c2)cn1	none
O=C(NC(Nc1ncc(S(=O)(=O)c2ccc([N+](=O)[O-])cc2)s1)(C(F)(F)F)C(F)(F)F)c1ccc(Cl)cc1	CHOP inh 88
S=C(c1ccc(-c2ccccc2Cl)o1)N1CCOCC1	CHOP inh 71
CCCN(CCC)C(=O)CC(c1ccccc1)c1cc(Br)ccc1O (centres undefined)	CHOP inh 92
O=C(C1CCCN1S(=O)(=O)c1ccc(Cl)c(Cl)c1)N1CCOCC1 (centres undefined)	none
CCc1cc2c(=O)c(-c3ccc(F)cc3)c(C)oc2cc1OCC(=O)O	none
CC(=O)c1cccc(NC(=O)N2CCC(NC(=O)C34CC5CC(CC(C5)C3)C4)CC2)c1	none
O=C(CSc1nnc(COc2ccccc2)o1)c1ccccc1	none
CCOc1cccc2sc(N(CCCN(C)C)C(=O)c3ccc(S(=O)(=O)N(C)Cc4ccccc4)cc3)nc12	none (no result: CHOP inh)
CC(C)(C)C(=O)n1nc(-c2ccccc2)oc1=O	CHOP inh 70
O=Cc1ccc(OCc2cccc(C(F)(F)F)c2)cc1O	none
CCCCNc1ncnc2c1cnn2-c1ccccc1	none (no result: CHOP inh)
COc1cc2c3nnc(-c4ccc(F)cc4)c-3cn(Cc3ccccc3F)c2cc1OC	CHOP inh 88 (no result: XBP1 UPR activ, CHOP UPR activ, Jurkat NFkB inh, 697 NFkB inh)
CCC(=O)n1nc(NCc2ccccc2OC)nc1NCc1ccccc1OC	CHOP inh 76.1
FC(F)(F)Oc1ccc(Nc2nc3ccccc3o2)cc1	CHOP inh 91
O=C(NCCN1C(=O)S/C(=C\c2ccc(Cl)c(Cl)c2)C1=O)c1ccc2c(c1)C(=O)N(Cc1ccncc1)C2=O	CHOP inh 88
N#Cc1c(-c2ccc(F)cc2)cc(-c2cccnc2)nc1N	CHOP inh 88
CC(=O)c1ccc(N2CCN(C(=O)c3ccccc3SCC(=O)NCc3ccco3)CC2)c(F)c1	none (no result: XBP1 UPR activ, CHOP inh, CHOP UPR activ, Jurkat NFkB inh, 697 NFkB inh)
Cc1cc2ncn(/N=C/c3ccc(-c4ccccc4)o3)c2cc1C	CHOP inh 77
CCCN(CCC)C(=O)CC(c1ccccc1)c1ccc(C)cc1O (centres undefined)	none
Nc1nc(=O)c2ccccc2s1	none (no result: XBP1 UPR activ, CHOP inh, CHOP UPR activ, Jurkat NFkB inh, 697 NFkB inh)
Cc1nc2ccc(NC(=O)CCS(=O)(=O)c3ccccc3)cc2s1	none
CCOc1c(Br)ccc2c1sc1nc[nH]c(=O)c12	CHOP inh 93
